# Measurements of several laboratories.
# Each line is one published result; the experiments were not run side by side.
# Target: Wee1-like protein kinase 2 (WEE2, Homo sapiens, UniProt P0C1S8)
SMILES,effect on,method,concentration,remaining binding
CN(C)c1ncc(F)c(-c2cnn3ncccc23)n1,binding,,1 µM,98%
O=C(NCC1CCOCC1)c1n[nH]cc1NC(=O)c1c(F)cccc1F,binding,competition with immobilised ligand,1 µM,100%
O=C(NCCCN1CCOCC1)c1ccc(Nc2nccc(-c3cc4ccccc4s3)n2)cc1,binding,competition with immobilised ligand,1 µM,86%
NS(=O)(=O)c1cc(NC(=O)Cc2ccccc2)ccc1Oc1cccc(Cl)c1,cell-free assay,competition with immobilised ligand,1 µM,78%
CC1CCCN1c1nccc(-c2cnn3ncccc23)n1 (stereo not drawn),binding,,1 µM,100%
O=C1CCc2cc(Nc3cc(OC4CCOCC4)c([N+](=O)[O-])cc3Cl)ccc2N1,cell-free assay,competition with immobilised ligand,1 µM,96%
C[C@H]1CCN(c2nccc(-c3cnn4ncccc34)n2)C1,binding,,1 µM,100%
FC(F)(F)Oc1cccc(-c2cnc3ccc(-c4ccncc4)nn23)c1,binding,competition with immobilised ligand,5 µM,86%
O=C(NCc1ncc(C(F)(F)F)cc1Cl)c1ccc2c(c1)C1(CCS(=O)(=O)CC1)[C@H](C1CC1)N2S(=O)(=O)c1ccc(F)cc1,cell-free assay,competition with immobilised ligand,1 µM,100%
Nc1ncc2c(n1)-c1c([nH]c3ccc(C#CC4CC4)cc13)CCCC2,binding,competition with immobilised ligand,1 µM,98%
N[C@H]1CCN(c2nccc(-c3cnn4ncccc34)n2)C1,binding,,1 µM,100%
Cn1cc(Cl)c2c(Oc3c(F)cc(Nc4cc(Cl)nc(N)n4)cc3F)ccnc21,cell-free assay,competition with immobilised ligand,0.1 µM,93%
O=C(NCCCN1CCOCC1)c1ccc(Nc2ncc(Cl)c(-c3ccc(Cl)s3)n2)cc1,binding,competition with immobilised ligand,1 µM,19%
CN(C)c1nccc(-c2cnn3ncccc23)n1,binding,,1 µM,100%
c1cncc(-c2cccc(Nc3nccc(NC4CCCCC4)n3)c2)c1,binding,competition with immobilised ligand,10 µM,100%
Cc1cc(-n2nc(Cc3cc(F)cc(C(F)(F)F)c3)nc2C)ccc1C(N)=O,cell-free assay,competition with immobilised ligand,1 µM,100%
O=C(c1ccc(Nc2ncc(Cl)c(-c3ccc(Cl)s3)n2)cc1)N1CCC(N2CCCC2)CC1,binding,competition with immobilised ligand,1 µM,8.4%
c1cnn2ncc(-c3ccnc(N4CCC45COC5)n3)c2c1,binding,,1 µM,76%
FC(F)(F)c1ccc2c(c1)nc(-c1cccnc1)n2C1CC1,cell-free assay,competition with immobilised ligand,1 µM,100%
COc1ncc2cc3ccccc3nc2c1C#N,cell-free assay,competition with immobilised ligand,5 µM,100%
COc1cnc(Nc2cccc(S(N)(=O)=O)c2)nc1N1CCN(c2ccccc2)C(=O)C1,binding,competition with immobilised ligand,1 µM,100%
